In ChEMBL document CHEMBL3120085 (J Med Chem, 2014):

Legend:
[1] = Oral bioavailability in rat at 5 mg/kg; type: ADME, organism-based; details: in vivo
Procedure, shortened: (§1)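 F from mean AUC0−∞ after single doses: rat 1 mg/kg iv and 5 mg/kg po (n = 3/dose, or iv n = 2); monkey 1 mg/kg iv and 30 mg/kg po, n = 2/dose.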

[2] = Ratio of unbound drug level in brain homogenate to plasma in rat at 1 mg/kg, sc; type: ADME, organism-based; set-up: dose 1 mg/kg, route subcutaneous
[3] = Apparent passive permeability from apical to basolateral side in dog RRCK cells; type: ADME, cell-based, Canis lupus familiaris, MDCKII-LE; details: MDCK
Procedure, shortened: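 Passive A→B permeability measured across RRCK cells, a low-transporter line isolated from MDCK cells.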

[4] = Oral bioavailability in monkey at 30 mg/kg; type: ADME, organism-based, Macaca mulatta; details: rhesus monkey, in vivo; procedure, shortened: as §1
[5] = Volume of distribution at steady state in monkey; type: ADME, organism-based, Macaca mulatta; details: rhesus monkey, in vivo; read-out: Vdss
[6] = Volume of distribution at steady state in rat; type: ADME, organism-based; details: in vivo, read-out: Vdss
[7] = Ratio of unbound drug level in brain homogenate to plasma in rat at 1 mg/kg, sc after 4 hrs; type: ADME, organism-based; set-up: dose 1 mg/kg, route subcutaneous
Procedure, shortened: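 Rat neuropharmacokinetic study, single 1 mg/kg sc dose, n = 2 per time point. Ratio derived from AUC0−4 of unbound brain versus unbound plasma concentration. Unbound concentrations were corrected using the unbound fraction measured in brain homogenate and in plasma.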

| Papp A→B [3] [×10⁻⁶ cm/s] | SMILES | other results |
| --- | --- | --- |
| 31.5 | CCN(CC)C(=O)c1nn(C)c2nc(OCc3ccccn3)cnc12 | bioavailability [1]: 35%; Kp uu [2]: 0.51 |
| 0.78 | Cn1nc(-c2ccccc2)c2ccc(OCc3ccccn3)nc21 | – |
| 24.4 | Cn1nc(-c2cccnc2)c2ccc(OCc3ccccn3)nc21 | – |
| 21.4 | Cn1nc(-c2cnccc2C(F)(F)F)c2ncc(OCc3ccccn3)nc21 | – |
| 14.1 | Cc1c(Cl)cncc1-c1nn(C)c2nc(OCc3ccccn3)cnc12 | – |
| 21.5 | Cc1ccnnc1-c1nn(C)c2nc(OCc3ccccn3)cnc12 | – |
| 19.8 | CCC(C)NC(=O)c1nn(C)c2nc(OCc3cccc(C)n3)ccc12 (stereo not given) | – |

More lines, now with the values behind:

| SMILES | Papp A→B [3] [×10⁻⁶ cm/s] | other results |
| --- | --- | --- |
| Cn1nc(-c2ccccn2)c2ccc(OCc3ccccn3)nc21 | 11.7 | – |
| Cn1nc(-c2cccnc2)c2ncc(OCc3ccccn3)nc21 | 22.5 | – |
| Cc1cccnc1-c1nn(C)c2nc(OCc3ccccn3)cnc12 | 28.5 | – |
| Cc1ccncc1-c1nn(C)c2nc(OCc3ccccn3)cnc12 | 21 | bioavailability [4]: 67%; Vd [5]: 0.69 L/kg; Vd [6]: 1.3 L/kg; Kp uu at 4 h [7]: 2; bioavailability [1]: 28% |
| Cn1nc(-c2ncccc2OC(F)F)c2ncc(OCc3ccccn3)nc21 | 28.7 | – |
| Cc1c(-c2nn(C)c3nc(OCc4ccccn4)cnc23)cnn1C | 14.4 | – |
| CCn1nc(-c2cnccc2C)c2ncc(OCc3ccccn3)nc21 | 13.8 | – |
| Cc1ccncc1-c1nn(C2CC2)c2nc(OCc3ccccn3)cnc12 | 19.6 | – |
| C[C@@H]1CCCN1C(=O)c1nn(C)c2nc(OCc3ccccn3)ccc12 | 21 | bioavailability [1]: 0.4%; Kp uu [2]: 1.01 |
